This is an account of results in ChEMBL document CHEMBL4680332, “Lead optimization of 2-hydroxymethyl imidazoles as non-hydroxamate LpxC inhibitors: Discovery of TP0586532” (Bioorg Med Chem, 2021).

A short description of series [1]: Inhibition of Escherichia coli LpxC using DP-3-0-(R-3-hydroxymyristoy1)-N-acetylglucosamine as substrate incubated for 120 mins by fluorescamine assay.
A further series has as its system Escherichia coli. Briefly: Antibacterial activity against Escherichia coli ATCC 25922 by CLSI based broth microdilution method. In kind it is functional. In outline:
(§1)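 Broth microdilution MIC per CLSI method; E. coli ATCC 25922 and K. pneumoniae ATCC 13883.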

Series [2] deals with Klebsiella pneumoniae. The series is described as follows: Antibacterial activity against Klebsiella pneumonia ATCC 13883 by CLSI based broth microdilution method. The series is classed as functional. In outline:
as §1

A short description of series [3]: Protein binding in human serum at 1 ug/ml incubated for 4 hrs by LC-MS/MS analysis. The series is classed as ADME, cell-free. Particulars: at 1 µg/mL, read-out: PB (converted). Put shortly: (§2)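 Equilibrium dialysis at 1 µg/mL final in pooled male ICR mouse serum or human volunteer serum (no anticoagulant). Dialyzed against 50 mM sodium phosphate buffer at 37 °C for 4 h (5% CO2, MWCO 12000–14000). Compound on each side measured by LC-MS/MS; binding % = (Cs−Cb)/Cs×100.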

The nature of series [4]: Protein binding in ICR mouse serum at 1 ug/ml incubated for 4 hrs by LC-MS/MS analysis. The series is classed as ADME, cell-free. As to conditions: at 1 µg/mL, read-out: PB (converted). In outline: as §2
Series [5] deals with Klebsiella pneumoniae. The series is described as follows: In vivo antibacterial activity against Klebsiella pneumonia ATCC BAA-2343 infected in ICR mouse assessed as reduction in bacterial burden in lung at 50 mg/kg, sc administered after 2 hrs of infection and measured after 26 hrs of infection. The series is classed as functional. As to conditions: time 24 hrs. In outline:
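Female ICR mice (5 weeks) made neutropenic with cyclophosphamide ip, 150 and 100 mg/kg at days −4 and −1. Intranasal inoculation with 1.5–1.9 × 10^6 CFU. Compound in 10w/v% HP-β-CD given sc 2 h post-infection (n = 5). Lung viable counts at 2 h (control) and 26 h; mean log change versus start of therapy.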

A short description of series [6]: Toxicity in iv dosed ICR mouse assessed as maximum tolerated dose. In kind it is organism-based. As to conditions: in vivo. Put shortly:
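Exploratory MTD study in male ICR mice (n = 2): a single intravenous tail-vein injection at dose levels of up to 200 mg/kg.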

A short description of series [7]: Cardiotoxicity in iv dosed Hartley guinea pig assessed as increase in QT prolongation measured after 30 mins. The series is classed as toxicity, organism-based, Cavia porcellus. Particulars: in vivo, 0.5 h. In outline:
(§3)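 Guinea pigs (6–7 weeks) anesthetized with pentobarbital 60 mg/kg ip, then infused iv at 8 mg/kg/h; ventilated at 15 mL/kg, 60/min. Vehicle (11w/v% SBE-β-CD, pH4) or compound infused via jugular vein for 30 min. Carotid arterial pressure and ECG recorded; QT corrected by Bazett. Heart rate, QTc, SBP and DBP expressed as change from baseline.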

Series [8] in a line: Cardiotoxicity in iv dosed Hartley guinea pig assessed as decrease in heart rate measured after 30 mins. As to conditions: in vivo, 0.5 h. In kind it is toxicity, organism-based, Cavia porcellus. Put shortly:
as §3

The nature of series [9]: Cardiotoxicity in Hartley guinea pig assessed as decrease in blood pressure at 150 mg/kg, iv measured after 30 mins. The series is classed as toxicity, organism-based, Cavia porcellus. As to conditions: in vivo, 0.5 h. Put shortly:
as §3

In series [10] the target is Voltage-gated inwardly rectifying potassium channel KCNH2 (Homo sapiens, UniProt Q12809). The series is described as follows: Inhibition of human ERG expressed in CHO cells by whole cell Q-patch clamp assay. The series is classed as cell-based.
Chain of Voltage-gated inwardly rectifying potassium channel KCNH2 (Q12809 whole entry): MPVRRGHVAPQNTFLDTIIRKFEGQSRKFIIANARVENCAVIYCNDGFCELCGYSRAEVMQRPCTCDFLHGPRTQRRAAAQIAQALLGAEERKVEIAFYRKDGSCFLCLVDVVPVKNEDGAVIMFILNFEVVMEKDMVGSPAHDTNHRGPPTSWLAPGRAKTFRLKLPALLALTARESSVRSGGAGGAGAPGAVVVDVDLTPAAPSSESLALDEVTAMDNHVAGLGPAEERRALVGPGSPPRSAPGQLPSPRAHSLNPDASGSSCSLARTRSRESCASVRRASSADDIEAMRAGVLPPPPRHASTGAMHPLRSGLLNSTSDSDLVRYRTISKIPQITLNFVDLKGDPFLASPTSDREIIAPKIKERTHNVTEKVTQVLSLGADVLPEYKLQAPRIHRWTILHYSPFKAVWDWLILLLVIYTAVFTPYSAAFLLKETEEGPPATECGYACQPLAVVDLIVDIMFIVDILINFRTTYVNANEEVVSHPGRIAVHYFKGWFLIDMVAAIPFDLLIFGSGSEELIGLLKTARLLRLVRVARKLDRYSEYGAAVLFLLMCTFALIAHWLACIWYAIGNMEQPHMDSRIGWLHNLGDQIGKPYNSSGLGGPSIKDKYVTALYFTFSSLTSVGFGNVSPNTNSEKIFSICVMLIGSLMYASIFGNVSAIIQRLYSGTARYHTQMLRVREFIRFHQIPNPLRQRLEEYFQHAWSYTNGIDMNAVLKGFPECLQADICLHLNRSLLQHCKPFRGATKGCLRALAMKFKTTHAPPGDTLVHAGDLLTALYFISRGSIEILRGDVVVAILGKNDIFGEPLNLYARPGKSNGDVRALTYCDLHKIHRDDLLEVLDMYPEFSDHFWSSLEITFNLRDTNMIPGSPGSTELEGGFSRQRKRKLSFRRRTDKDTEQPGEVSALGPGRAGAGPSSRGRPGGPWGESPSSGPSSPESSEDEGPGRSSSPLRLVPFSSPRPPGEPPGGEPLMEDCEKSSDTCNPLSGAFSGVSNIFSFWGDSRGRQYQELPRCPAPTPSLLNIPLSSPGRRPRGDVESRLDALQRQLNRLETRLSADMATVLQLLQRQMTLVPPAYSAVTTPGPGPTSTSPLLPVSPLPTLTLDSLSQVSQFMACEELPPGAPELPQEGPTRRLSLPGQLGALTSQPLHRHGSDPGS
Series [11] in a line: Genotoxicity in mouse lymphoma cell. The series is classed as toxicity. As to conditions: lymphoma cell line.
The nature of series [12]: Toxicity in iv dosed cynomolgus monkey assessed as maximum tolerated dose administered for 14 days. In kind it is organism-based, Macaca fascicularis. As to conditions: in vivo, time 14 day. Put shortly: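 Three-year-old female cynomolgus monkeys were dosed intravenously for 14 days as a 30-min infusion via the saphenous vein. MTD was assessed under repeated dosing.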

A short description of series [13]: Toxicity in iv dosed Sprague-Dawley rat assessed as maximum tolerated dose administered for 4 days. In kind it is organism-based. Particulars: in vivo, time 4 day. In outline:
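Six-week-old male and female Sprague Dawley rats received intravenous bolus doses via the tail vein for 4 days. MTD was assessed under repeated dosing.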

A short description of series [14]: Plasma concentration in Hartley guinea pig at 150 mg/kg, iv measured after 30 mins by LC-MS/MS analysis. In kind it is ADME, organism-based, Cavia porcellus. In outline: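 Anesthetized guinea pigs received a 30-min iv infusion. Blood was taken at the end of infusion and centrifuged, and plasma concentration (C30min) was measured by LC-MS/MS.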
The nature of series [15]: Free plasma concentration in Hartley guinea pig serum assessed as fraction unbound at 150 mg/kg, iv measured after 30 mins by LC-MS/MS analysis. In kind it is ADME, organism-based, Cavia porcellus. Particulars: in vivo, 0.5 h. In outline: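 Unbound plasma concentration at end of 30-min iv infusion in anesthetized guinea pigs: LC-MS/MS plasma C30min multiplied by fraction unbound, with plasma fu assumed equal to serum fu (equilibrium dialysis, 500 µg/mL in guinea pig serum).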

Converted amounts (≈) assume the structure as drawn.

Take `C[C@H](O)c1nccn1Cc1cc(-c2ccc(C#C[C@@H]3[C@H]4CN(CCCC(=O)O)C[C@@H]34)cc2)on1`: the IC50 in [1] is 0.101 µM; in series [10], over 1000 µM. The MIC in the series on Escherichia coli was found to be 2 µg/mL (≈ 4.34 µM); with Klebsiella pneumoniae [2], 4 µg/mL (≈ 8.69 µM). For the same compound, the fraction unbound at 4 h, 1 ug/ml is 0.223 in [3] and 0.241 in [4]. The Activity in the series with Klebsiella pneumoniae [5] is recorded as -1.63 log10CFU; in series [7], “Non-Toxic”; in series [8], “Non-Toxic”; in series [9] it was “Non-Toxic”; in series [11], “Non-Toxic”. The MTD in series [6] was at least 200 mg/kg. Moreover, in series [12], the MTD at 336 h was over 400 mg/kg. Also, in series [13], the MTD at 96 h came out at 400 mg/kg. In series [14], this compound came in with a concentration at 0.5 h of 378 µg/mL. The “Cp(f)” value in series [15] came out at 87.3 µg/mL.
